Converted amounts (≈) assume the structure as drawn.
Columns and labels:
Format in all cases: functional
Athelia rolfsii = experiment: Fungicidal activity against Athelia rolfsii by poisoned food technique; settings: Agroathelia rolfsii; read-out: ED50 (the source's name)
Rhizoctonia solani = experiment: Fungicidal activity against Rhizoctonia solani by poisoned food technique; settings: read-out: ED50 (the source's name)
Fusarium oxysporum = experiment: Fungicidal activity against Fusarium oxysporum by poisoned food technique; settings: read-out: ED50 (the source's name)
Alternaria porri = experiment: Fungicidal activity against Alternaria porri by poisoned food technique; settings: read-out: ED50 (the source's name)
Macrophomina phaseolina = experiment: Fungicidal activity against Rhizoctonia bataticola by poisoned food technique; settings: read-out: ED50 (the source's name)
Spodoptera litura [1] = experiment: Insecticidal activity against third-instar larval stage of prestarved Spodoptera litura in castor leaf assessed as mortality at 0.1% treated for 2 secs before larval infestation measured after 24 hr by feeding method
In short: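 Castor leaf is dipped 2 s in 0.1% compound solution, air-dried, and placed on moist filter paper in 9 cm Petri plates. Larvae starved 4 h beforehand are released singly, one per plate. Thirty replicates per treatment, solvent control. Mortality is scored after 24 h.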

Callosobruchus maculatus = experiment: Insecticidal activity against adult Callosobruchus maculatus assessed as mortality at 0.1% at 27 +/-1 degC after 24 hr by contact based film residue method
In short: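 Lab-reared adults, 2-5 days old, exposed to a dry film: 1 mL of 0.1% compound solution in dichloromethane is swirled in a 90 mm Petri plate and dried 3-5 min. Ten adults per plate are held at 27 ± 1 °C and 70% RH. Mortality is scored at 24 h, with no response to touch counted as dead. Triplicates, solvent control, malathion reference.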

Spodoptera litura [2] = experiment: Insecticidal activity against third-instar larval stage of Spodoptera litura assessed as mortality at 0.1% applied topically on the ventral side of the larvae measured after 24 hr by contact method
In short: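 Field-collected larvae are reared in the lab at 27 ± 1 °C and 70% RH. Two microliters of a 0.1% dichloromethane solution is applied to the ventral side. Ten treated larvae are kept per glass bottle and fed fresh castor leaves. Mortality is recorded at 24 h. Triplicate, solvent control.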

Tribolium castaneum = experiment: Insecticidal activity against adult Tribolium castaneum (red flour beetle) in compound pre-treated green gram grains assessed as mortality at 20 mg/kg after 48 hr by feeding based residue method; settings: in Vigna radiata
In short: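 Green gram grains are treated with compound in dichloromethane (0.6 mg in 5 mL) at 20 mg active ingredient per kg grain (0.002%). Ten adults are released onto 10 g of treated grain in a plastic box. Mortality is recorded after 48 h. Triplicate, solvent-treated control.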

Structure (SMILES) | EC50 (Athelia rolfsii) [µg/mL] | EC50 (Rhizoctonia solani) [µg/mL] | EC50 (Fusarium oxysporum) [µg/mL] | EC50 (Alternaria porri) [µg/mL] | EC50 (Macrophomina phaseolina) [µg/mL] | mortality (Spodoptera litura [1]) [%] | mortality (Callosobruchus maculatus) [%] | mortality (Spodoptera litura [2]) [%] | mortality at 20 mg/kg (Tribolium castaneum) [%]
CCn1cc(C(=O)N/N=C/c2cccc(C)c2)c(=O)c2ccc(C)nc21 | 298 (≈ 854 µM) | 301 (≈ 865 µM) | 103 (≈ 296 µM) | 66.9 (≈ 192 µM) | 322 (≈ 924 µM) | 80 | 60 | – | –
CCn1cc(C(=O)NN=C2C3CC4CC(C3)CC2C4)c(=O)c2ccc(C)nc21 | 524 (≈ 1380 µM) | 405 (≈ 1070 µM) | 258 (≈ 683 µM) | 133 (≈ 351 µM) | 638 (≈ 1690 µM) | 50 | 0 | 10 | 10
CCn1cc(C(=O)N/N=C/c2ccc(C(C)C)cc2)c(=O)c2ccc(C)nc21 | 464 (≈ 1230 µM) | 252 (≈ 671 µM) | 277 (≈ 736 µM) | 124 (≈ 331 µM) | 453 (≈ 1200 µM) | 10 | 20 | – | –
CCn1cc(C(=O)N/N=C/c2cccc(OC)c2)c(=O)c2ccc(C)nc21 | 242 (≈ 665 µM) | 157 (≈ 432 µM) | 63.1 (≈ 173 µM) | 57.6 (≈ 158 µM) | 210 (≈ 575 µM) | 10 | 10 | – | –
CCn1cc(C(=O)N/N=C/c2c3ccccc3cc3ccccc23)c(=O)c2ccc(C)nc21 | 429 (≈ 986 µM) | 374 (≈ 861 µM) | 222 (≈ 511 µM) | 151 (≈ 348 µM) | 390 (≈ 897 µM) | 20 | 10 | 10 | 15
CCn1cc(C(=O)N/N=C/c2ccccc2Cl)c(=O)c2ccc(C)nc21 | 570 (≈ 1550 µM) | 246 (≈ 666 µM) | 143 (≈ 389 µM) | 90.1 (≈ 244 µM) | 593 (≈ 1610 µM) | 10 | 30 | 10 | 10
C/C=C/C=N/NC(=O)c1cn(CC)c2nc(C)ccc2c1=O | 204 (≈ 683 µM) | 248 (≈ 830 µM) | 95.4 (≈ 320 µM) | 89.8 (≈ 301 µM) | 324 (≈ 1090 µM) | 60 | 0 | – | –
CCn1cc(C(=O)N/N=C/c2ccc(F)cc2)c(=O)c2ccc(C)nc21 | 220 (≈ 624 µM) | 234 (≈ 665 µM) | 79.9 (≈ 227 µM) | 64.8 (≈ 184 µM) | 244 (≈ 692 µM) | 50 | 10 | – | –
CCn1cc(C(=O)N/N=C/c2cccc(Br)c2)c(=O)c2ccc(C)nc21 | 380 (≈ 920 µM) | 439 (≈ 1060 µM) | 209 (≈ 506 µM) | 125 (≈ 303 µM) | 628 (≈ 1520 µM) | 20 | 20 | 10 | –
CCn1cc(C(=O)N/N=C/c2ccc(O)cc2O)c(=O)c2ccc(C)nc21 | 397 (≈ 1080 µM) | 342 (≈ 932 µM) | 196 (≈ 536 µM) | 144 (≈ 392 µM) | 650 (≈ 1770 µM) | 40 | 25 | – | –
CCCCC(O)(Cn1cncn1)c1ccc(Cl)cc1Cl (stereo not drawn) [HEXACONAZOLE] | 13 (≈ 41.4 µM) | 18.3 (≈ 58.2 µM) | 20.6 (≈ 65.6 µM) | 25.5 (≈ 81.2 µM) | 4.4 (≈ 14 µM) | – | – | – | –
CCn1cc(C(=O)N/N=C/c2ccc([N+](=O)[O-])cc2)c(=O)c2ccc(C)nc21 | 464 (≈ 1220 µM) | 226 (≈ 595 µM) | 125 (≈ 330 µM) | 70.1 (≈ 185 µM) | 575 (≈ 1520 µM) | 90 | 10 | 10 | –
CCOc1cc(/C=N/NC(=O)c2cn(CC)c3nc(C)ccc3c2=O)ccc1O | 384 (≈ 974 µM) | 356 (≈ 903 µM) | 185 (≈ 469 µM) | 92.1 (≈ 234 µM) | 400 (≈ 1010 µM) | 90 | 22 | 10 | –
CCn1cc(C(=O)N/N=C/c2ccccc2[N+](=O)[O-])c(=O)c2ccc(C)nc21 | 655 (≈ 1730 µM) | 329 (≈ 866 µM) | 169 (≈ 445 µM) | 71.3 (≈ 188 µM) | 610 (≈ 1610 µM) | 100 | 60 | 30 | 20
CCn1cc(C(=O)N/N=C/c2ccc(OC)c(OC)c2)c(=O)c2ccc(C)nc21 | 359 (≈ 909 µM) | 172 (≈ 435 µM) | 137 (≈ 346 µM) | 102 (≈ 259 µM) | 285 (≈ 722 µM) | 40 | 10 | – | –
CCn1cc(C(=O)N/N=C/c2cccc([N+](=O)[O-])c2)c(=O)c2ccc(C)nc21 | 287 (≈ 756 µM) | 245 (≈ 645 µM) | 212 (≈ 559 µM) | 89 (≈ 235 µM) | 272 (≈ 716 µM) | 80 | 10 | – | –

Structure (SMILES) | EC50 (Athelia rolfsii) [µg/mL] | EC50 (Rhizoctonia solani) [µg/mL] | EC50 (Fusarium oxysporum) [µg/mL] | EC50 (Alternaria porri) [µg/mL] | EC50 (Macrophomina phaseolina) [µg/mL] | mortality (Spodoptera litura [1]) [%] | mortality (Callosobruchus maculatus) [%] | mortality (Spodoptera litura [2]) [%] | mortality at 20 mg/kg (Tribolium castaneum) [%]
CCn1cc(C(=O)N/N=C/c2ccc(Cl)cc2)c(=O)c2ccc(C)nc21 | 438 (≈ 1190 µM) | 308 (≈ 834 µM) | 119 (≈ 322 µM) | 87.2 (≈ 236 µM) | 371 (≈ 1000 µM) | 40 | 10 | – | –
CCn1cc(C(=O)N/N=C/c2ccc(C)cc2)c(=O)c2ccc(C)nc21 | 374 (≈ 1070 µM) | 372 (≈ 1070 µM) | 195 (≈ 560 µM) | 87.3 (≈ 251 µM) | 378 (≈ 1080 µM) | 70 | 20 | 10 | –
CCn1cc(C(=O)N/N=C/c2ccc3ccccc3c2)c(=O)c2ccc(C)nc21 | 202 (≈ 526 µM) | 192 (≈ 498 µM) | 89.5 (≈ 233 µM) | 75.6 (≈ 197 µM) | 256 (≈ 666 µM) | 70 | 0 | 10 | 10
CCn1cc(C(=O)N/N=C/c2ccc(O)c(OC)c2)c(=O)c2ccc(C)nc21 | 460 (≈ 1210 µM) | 317 (≈ 833 µM) | 377 (≈ 991 µM) | 128 (≈ 337 µM) | 528 (≈ 1390 µM) | 100 | 20 | 20 | –
CCn1cc(C(=O)N/N=C/c2ccccc2C)c(=O)c2ccc(C)nc21 | 346 (≈ 993 µM) | 408 (≈ 1170 µM) | 129 (≈ 369 µM) | 109 (≈ 313 µM) | 533 (≈ 1530 µM) | 0 | 10 | – | –
CCn1cc(C(=O)N/N=C/c2ccc(OC)cc2OC)c(=O)c2ccc(C)nc21 | 375 (≈ 950 µM) | 188 (≈ 477 µM) | 176 (≈ 447 µM) | 131 (≈ 332 µM) | 382 (≈ 969 µM) | 100 | 12 | 10 | –
CC1(C)C(C=C(Cl)Cl)C1C(=O)OC(C#N)c1cccc(Oc2ccccc2)c1 (stereo not drawn) [ALPHA-CYPERMETHRIN] | – | – | – | – | – | 100 | – | – | –
CCn1cc(C(=O)N/N=C/c2c(Cl)cccc2Cl)c(=O)c2ccc(C)nc21 | 282 (≈ 701 µM) | 298 (≈ 738 µM) | 114 (≈ 283 µM) | 87.2 (≈ 216 µM) | 255 (≈ 633 µM) | 100 | 30 | 10 | –
CCn1cc(C(=O)N/N=C/c2cccc(Cl)c2)c(=O)c2ccc(C)nc21 | 439 (≈ 1190 µM) | 394 (≈ 1070 µM) | 132 (≈ 358 µM) | 98.8 (≈ 268 µM) | 504 (≈ 1370 µM) | 90 | 10 | – | –
CCn1cc(C(=O)N/N=C/c2ccc(Cl)cc2Cl)c(=O)c2ccc(C)nc21 | 541 (≈ 1340 µM) | 354 (≈ 877 µM) | 121 (≈ 300 µM) | 119 (≈ 296 µM) | 495 (≈ 1230 µM) | 100 | 40 | – | –
CCn1cc(C(=O)N/N=C/c2cc(OC)c(OC)c(OC)c2)c(=O)c2ccc(C)nc21 | 186 (≈ 438 µM) | 174 (≈ 409 µM) | 102 (≈ 241 µM) | 79.4 (≈ 187 µM) | 201 (≈ 474 µM) | 90 | 10 | 10 | –
CCn1cc(C(=O)N/N=C/c2ccccn2)c(=O)c2ccc(C)nc21 | 198 (≈ 590 µM) | 170 (≈ 508 µM) | 79.1 (≈ 236 µM) | 77.3 (≈ 230 µM) | 372 (≈ 1110 µM) | 100 | 10 | – | –
CCn1cc(C(=O)N/N=C/c2ccc(OC)cc2)c(=O)c2ccc(C)nc21 | 320 (≈ 879 µM) | 238 (≈ 654 µM) | 152 (≈ 416 µM) | 121 (≈ 332 µM) | 301 (≈ 825 µM) | 70 | 70 | – | 30
CCn1cc(C(=O)N/N=C/c2cccc3ccccc23)c(=O)c2ccc(C)nc21 | 259 (≈ 674 µM) | 226 (≈ 589 µM) | 134 (≈ 350 µM) | 115 (≈ 300 µM) | 316 (≈ 821 µM) | 90 | 0 | 10 | –
CCn1cc(C(=O)NN=C2CCCCC2)c(=O)c2ccc(C)nc21 | 177 (≈ 543 µM) | 166 (≈ 510 µM) | 62.6 (≈ 192 µM) | 34.2 (≈ 105 µM) | 188 (≈ 577 µM) | 70 | 0 | – | 15
CCn1cc(C(=O)N/N=C/c2ccc(O)cc2)c(=O)c2ccc(C)nc21 | 364 (≈ 1040 µM) | 330 (≈ 943 µM) | 181 (≈ 517 µM) | 146 (≈ 416 µM) | 308 (≈ 878 µM) | 70 | 40 | 10 | –
